# Screening data: PubChem BioAssay, several laboratories
# Apaf-1 inh = blocks human Apaf-1 apoptosome activity. O14727. reconstituted apoptosome caspase-3 activity, DEVD-Rh110 fluorescence. inhibition, % at 20 µM. hit rate 0.71% among 330,000; active means inhibition of at least 40% at 20 µM;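 further: plate controls were DMSO wells for no effect and DEVD-CHO caspase inhibitor wells for full effect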
#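 Material: reconstituted apoptosome with Apaf-1, cytochrome c, caspase-9, procaspase-3, dATP; medium: pH 7.5 Hepes buffer with CHAPS, BSA, DTT; also added: cytochrome c and DEVD-Rh110 substrate; timing: 30 min plus 50 min, RT; signal: Rh110 fluorescence intensity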
# PREPL inhibitor = human PREPL enzyme inhibition. recombinant PREPL, fluorescence polarization activity-based probe. Q4J6C6. hit rate 0.68% among 320,000. inhibition, % at 5.96 µM; in the data active means inhibition above about 43%;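 further: 0% = enzyme with DMSO and 100% = wells lacking enzyme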
# Target sequence (Q4J6C6 whole entry, looked up): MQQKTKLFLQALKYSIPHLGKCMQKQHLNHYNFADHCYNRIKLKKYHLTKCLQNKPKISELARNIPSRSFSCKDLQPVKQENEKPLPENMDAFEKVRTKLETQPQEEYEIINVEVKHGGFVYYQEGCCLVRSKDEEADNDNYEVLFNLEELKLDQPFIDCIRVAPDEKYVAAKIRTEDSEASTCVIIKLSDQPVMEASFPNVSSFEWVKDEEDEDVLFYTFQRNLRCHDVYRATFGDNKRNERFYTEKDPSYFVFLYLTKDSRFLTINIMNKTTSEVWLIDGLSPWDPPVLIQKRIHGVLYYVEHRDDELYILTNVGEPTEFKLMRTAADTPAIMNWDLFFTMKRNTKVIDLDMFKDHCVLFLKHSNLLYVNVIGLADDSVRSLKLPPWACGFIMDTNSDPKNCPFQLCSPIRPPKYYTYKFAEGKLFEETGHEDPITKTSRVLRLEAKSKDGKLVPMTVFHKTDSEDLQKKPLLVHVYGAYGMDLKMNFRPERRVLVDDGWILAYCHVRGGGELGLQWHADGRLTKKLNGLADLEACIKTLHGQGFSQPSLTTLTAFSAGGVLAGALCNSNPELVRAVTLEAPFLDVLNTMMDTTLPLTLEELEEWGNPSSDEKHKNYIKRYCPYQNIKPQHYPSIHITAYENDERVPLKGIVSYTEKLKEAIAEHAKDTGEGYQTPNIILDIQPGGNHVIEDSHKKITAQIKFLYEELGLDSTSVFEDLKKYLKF
# MEKK2 mut-MEK5 = signal of MEK5 binding to mutant human MEKK2 PB1 domain. bead flow cytometry, Alexa488-MEK5 binding to MEKK2 mutant. percent response, % at 10 µM. hit rate 0.35% among 290,000. AID 1530; in the data active means percent response above about 24%, passing the limit was not always enough
# UBC13 inh = blocks human UBC13 polyubiquitin chain formation | inhibition, % at 20 µM | P61088 | AID 485273 | hit rate 0.47% among 330,000 | TR-FRET; in the data active means inhibition above about 45%, passing the limit was not always enough
# MEKK3 PB1 HTS = modulators (inhibitors or enhancers) of MEK5 binding to human MEKK3 PB1 domain | Q99759 | bead-based flow cytometry, Alexa488-MEK5 binding to MEKK3; actives lie on both sides; 0 = blocked by unlabeled MEK5, 100 = vehicle | binding response (% of control), % at 10 µM | hit rate 1.4% among 290,000 | AID 1529;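 active means binding response more than 3 SD above or below the average of its plate-row segment, actives on both sides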;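 further: Alexa488 bead fluorescence after subtracting the streptavidin-only scavenger bead signal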
# MEKK2wt PB1 HTS = raises or lowers MEK5 binding to wildtype human MEKK2 PB1 domain. hit rate 1.1% among 290,000. Q9Y2U5. binding response (% of control), % at 10 µM. bead flow cytometry, Alexa488-MEK5 binding to MEKK2 WT; actives lie on both sides; in the data active means binding response below about 67% or above about 130%
# Apaf-1 inh conf2 = confirmation of Apaf-1 inhibitors; shares compounds with Apaf-1 inh; reconstituted apoptosome, caspase-3 DEVD-Rh110 fluorescence; inhibition, % at 20 µM; hit rate 25% among 1,800;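 active means mean inhibition of at least 40% at 20 µM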;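 further: plate controls were DMSO wells for no effect and DEVD-CHO caspase inhibitor control wells for full effect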
# Rh110 quench = counter-screen for Apaf-1 inhibitors: fluorescence interference; activation (fluorescence interference), % at 20 µM; Rh110 fluorescence interference, quenched caspase reaction; shares compounds with Apaf-1 inh; 1,800 tested, under 10 active;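 active means signal rise of 40% or more at 20 µM, treated as a fluorescence artifact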
# Fluor interf inh = counter-screen for Apaf-1 inhibitors: fluorescence interference, dose response; fluorescence interference counterscreen, Apaf-1 assay format; 460 tested, under 10 active; IC50, µM; shares compounds with Apaf-1 inh; call rule not given here
# Starred values were filed as active, the others as inactive; · = no result shown. Only some compounds are listed: those with a hit (about 3.1% of all), similar ones and a draw of the others.
SMILES,Apaf-1 inh,PREPL inhibitor,MEKK2 mut-MEK5,UBC13 inh,MEKK3 PB1 HTS,MEKK2wt PB1 HTS,Apaf-1 inh conf2,Rh110 quench,others
Oc1c(Br)cc(Br)cc1CNc1cccc2cccnc12,92*,14,-1,-64,104,99,59*,10,Fluor interf inh=>100
CCOc1ccc2nc(NC3=NC(c4ccc(OC)cc4)CC(=O)N3)nc(C)c2c1 (centres undefined),79*,10,-8,22,83,83,70*,7,Fluor interf inh=>100
COc1cc(-c2nc3cc(C)ccn3c2NC2CCCCC2)ccc1-c1ccc(C(C)=O)cc1,16,10,·,-31,·,·,·,·,
Cc1ccc(CN2CC(C(=O)N3CCN(S(=O)(=O)c4ccc(C)cc4C)CC3)CC2=O)cc1 (centres undefined),48*,5,·,16,·,·,26,7,
COC(=O)N1C(=O)[C@](c2ccsc2)(C(C)C)N1C(=O)OC,1,4,-11,0,98,86,·,·,
CCN1CCN(CCCNC(=O)c2ccc3c(c2)NC(=O)c2ccccc2S3)CC1,7,-1,7,36,98,112,·,·,
Cc1cc(C)nc(Nc2cccc(Cl)c2)n1,-10,·,0,1,103,104,·,·,
COc1ccc(/C=C2/C(=O)N(c3ccccc3)N=C2C)cc1OC,96*,·,3,-34,107,109,13,6,
Cc1cccc(/C=N/Nc2cc(N3CCOCC3)nc(N3CCOCC3)n2)c1,68*,6,0,-5,98,105,33,4,
CC1(C)CC(=O)c2c(-c3cccnc3)n[nH]c2C1,43*,4,1,1,102,102,9,1,
NC(=O)c1cc(S(=O)(=O)NCCc2ccc(Cl)cc2)cs1,0,-36,1,-1,98,101,·,·,
Cc1cccc(C)c1NC(=O)CCc1nnc2ccc(N3CCCC3)nn12,-6,3,5,-4,102,108,·,·,
CC1=NN(c2ccc(F)cc2)C(=O)C1C(c1cccc(O)c1)c1c(C)[nH]n(-c2ccc(F)cc2)c1=O (centres undefined),91*,25,5,-40,105,100,20,-4,
COc1ccc(C(CNC(=O)c2cccn2C)N2CCOCC2)cc1 (centres undefined),47*,25,·,-39,·,·,36,-3,
FC(F)(F)c1ccc(N2CCN(c3ncnc4c3nnn4Cc3ccccc3Cl)CC2)cc1,13,2,4,11,109,105,·,·,
CC(=O)Nc1ccc(S(=O)(=O)N2CCN(c3nc4ccccc4n3CC(C)C)CC2)cc1,11,·,-1,-2,105,104,·,·,
CC[C@@H]1C/C=C\Cc2ccccc2[C@@H](C(=O)C[C@@H](O)CC(C)=O)OC1=O,-9,2,·,2,·,·,·,·,
Oc1ccc(Br)cc1CNc1cccc2cccnc12,90*,28,2,-140,106,101,48*,8,Fluor interf inh=>100
Cc1ccc2nc(Cl)c(C3CC(c4cccs4)=NN3S(C)(=O)=O)cc2c1 (centres undefined),11,-6,-1,0,96,78,·,·,
Cc1ccc(CNC(=O)CNC(=O)c2ccco2)cc1,1,2,5,5,108,112,·,·,
O=c1[nH]nc(CNc2ccc(O)cc2)c2ccccc12,94*,41,2,-1,101,102,4,0,
COc1ccc(-c2cc(C(=O)NCc3ccco3)c3ccccc3n2)c(OC)c1,12,4,-11,5,93,84,·,·,
O=C(O)c1ccc(NC2=C(n3nnc4ccccc43)C(=O)c3ccccc3C2=O)cc1,73*,-5,3,-76,100,101,76*,4,Fluor interf inh=>100
O=C1C=C(Nc2ccccc2)c2ccccc2C1=O,92*,·,-5,-287,99,95,91*,-3,Fluor interf inh=>100
Cc1ccc2c(c1)c1cccc3c1n2CCN3CCC(N)=O,51*,30,0,-1,97,100,22,11,
SMILES,Apaf-1 inh,PREPL inhibitor,MEKK2 mut-MEK5,UBC13 inh,MEKK3 PB1 HTS,MEKK2wt PB1 HTS,Apaf-1 inh conf2,Rh110 quench,others
CC(=O)c1ccc(NC(=O)CCCN2C(=O)COc3ccc(C)cc32)cc1,6,4,1,0,98,98,·,·,
NC(=O)c1ccc(Cn2c(C(=O)c3ccc(Cl)cc3)c3ccccc3[n+]2[O-])cc1,2,11,·,0,·,·,·,·,
CN1CCN(c2nc(-c3ccc(C(C)(C)C)cc3)nc3ccccc23)CC1,43*,0,16,1,107,136,20,12,
COc1ccc(OC)c(S(=O)(=O)N2CCN(C(=O)c3cc(C4CC4)nn3-c3ccccc3)CC2)c1,25,-2,·,3,·,·,·,·,
COc1cc(C(=O)NCc2ccc(C)cc2)ccc1OCc1c(C)noc1C,3,10,9,0,106,106,·,·,
Cn1c(=O)n(C)c2cc(/C=N/NC(=O)c3cc4cc(Br)ccc4o3)ccc21,43*,13,-4,13,95,95,11,-1,
Cn1c(=O)n(C)c2cc(NC(=O)CSc3nc4ccccc4c(=O)[nH]3)ccc21,1,3,3,6,99,99,·,·,
COCCCOc1cc(NCc2ccccc2)c2ncn(C(C)C)c2c1,41*,21,·,3,·,·,27,7,
O=C(CCc1ccccc1)NNC(=O)CCc1ccccc1,4,-1,4,-4,105,102,·,·,
Cc1ccc2c(c1)C(=O)C(=O)N2Cc1ccc(Cl)cc1,40*,13,·,12,·,·,24,7,
COCc1cc(C)nc(SCc2ccc([N+](=O)[O-])cc2)c1C#N,16,12,0,-12,102,101,·,·,
Cc1[nH][nH]c(=O)c1C(c1c(C)[nH][nH]c1=O)c1cn(Cc2cccc3ccccc23)c2ccccc12,95*,11,-1,-33,99,87,51*,11,Fluor interf inh=>100
COc1ccc(-n2c(NC(=O)c3ccco3)c(C#N)c3nc4ccccc4nc32)cc1,96*,5,-7,-25,100,84,93*,3,Fluor interf inh=>100
NC(N)=NC(N)=Nc1cccc2ccccc12,83*,13,-9,0,94,100,11,5,
COc1ccc2c(c1)c(C)cc[n+]2Cc1ccccc1,2,·,12,6,104,109,·,·,
